Assay results from PubChem BioAssay AID623965 (Broad Institute, 2012).
Where “and” joins values, the source holds several entries; their conditions need not be identical. Equal values may be shown once.

The compounds below were run on Candida glabrata growth in glycerol medium, OD600, 48 h (assay: single-agent C. glabrata growth inhibition on glycerol, dose response, glycerol carbon source, dry powder, plate reader, set 3 (AID 623965)).
Procedure, shortened: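 system = Candida glabrata yeast cells | medium = CSM synthetic medium with glycerol as carbon source | times = 48 h static incubation at 30 °C, humidified | detection = optical density at 600 nm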

Going from `CCOC(=O)N1C(=O)C2(CCCCC2)N(c2ccc(F)cc2)C1=S` to `CCOC(=O)N1C(=O)C2(CCCCC2)N(c2ccc(Cl)cc2)C1=S`, the AC50 rises from 11.3 nM to 29.7 nM (2.6-fold).

`CCOC(=O)N1C(=O)C2(CCCCC2)N(c2cccc(C)c2)C1=S` and `CCOC(=O)N1C(=O)C2(CCCCC2)N(c2ccccc2)C1=S` are within 1.5-fold of each other in AC50: 38.6 nM for the first, 33.5 nM for the second.

Compared with `C/C=C/[C@@H]1[C@H]2C[C@@H](C)CC[C@@H]2C(C)=C[C@H]1C(=O)c1c(O)c(-c2ccc(O)cc2)c[nH]c1=O`, `CCOC(=O)N1C(=O)C2(CCCCC2)N(c2ccc(C#N)cc2)C1=S` is 74-fold lower in AC50: 2940 nM for the first, 39.8 nM for the second.

Compound `CC1/C=C/C=C\C=C\C=C\C=C\C=C\C=C\C(O[C@H]2OC(C)C(O)C(N)C2O)CC2OC(O)(CC(O)CC(O)C(O)CCC(O)CC(O)CC(=O)OC(C)C(C)C1O)CC(O)C2C(=O)O` (stereo partly drawn) has an AC50 of 1410 nM.

With `CCOC(=O)N1C(=O)C2(CCCCC2)N(c2ccc(C)cc2)C1=S` the AC50 was 57.6 nM and 55.3 nM.
